In ChEMBL document CHEMBL1151223, “Antimycotic spirostanol saponins from Solanum hispidum leaves and their structure-activity relationships” (2004):
≈ marks a conversion by molar mass, not a printed value.

What was measured:
[1] = tested on: Candida albicans; assay: Antimycotic activity against Candida albicans ATCC 10231 after 48 hrs; type: functional
[2] = tested on: Trichophyton mentagrophytes; assay: Antimycotic activity against Trichophyton mentagrophytes ATCC 28185 after 72 hrs; type: functional; conditions: ATCC 28185, 72 h
Method in brief: (§1)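 Agar dilution MIC on Sabouraud glucose agar; the filamentous fungi were maintained on potato dextrose agar at 27 °C. DMSO stocks were diluted 2-fold and added to the medium: pure compounds 400-3.125 µg/mL, extracts 10-1.25 mg/mL, references 128-1 µg/mL; final DMSO at most 2%. A hemocytometer-counted spore inoculum was loop-applied to the agar surface, and plates were incubated at 29 °C for 72 h. MIC was the lowest concentration with no visible growth; run in triplicate.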

[3] = tested on: Candida albicans; assay: Antimycotic activity against Candida albicans ATCC 10231 after 24 hrs; conditions: ATCC 10231, 24 h
[4] = tested on: Trichophyton rubrum; assay: Antimycotic activity against Trichophyton rubrum ATCC 28188 after 72 hrs; type: functional; conditions: ATCC 28188, 72 h; method in brief: as §1
[5] = tested on: Aspergillus niger; assay: Antimycotic activity against Aspergillus niger ATCC 10335 after 48 hrs; conditions: ATCC 10335, 48 h

| Molecule | MIC [1] | MIC [2] | MIC [3] | MIC [4] | MIC [5] |
| --- | --- | --- | --- | --- | --- |
| NYSTATIN | 8 µg/mL |  |  |  |  |
| C[C@@H]1CC[C@@]2(OC1)O[C@H]1C[C@H]3[C@@H]4C[C@H](O[C@@H]5O[C@H](C)[C@@H](O)[C@H](O)[C@H]5O)[C@H]5C[C@@H](O)CC[C@]5(C)[C@H]4CC[C@]3(C)[C@H]1[C@@H]2C |  | 25 µg/mL (≈ 43.2 µM) | 200 µg/mL (≈ 346 µM) | 50 µg/mL (≈ 86.4 µM) | > 400 µg/mL |
| C[C@H]1CO[C@@]2(O[C@H]3C[C@H]4[C@@H]5C[C@H](O[C@@H]6O[C@H](C)[C@@H](O)[C@H](O[C@@H]7O[C@H](C)[C@@H](O)[C@H](O)[C@@H]7O)[C@H]6O)[C@H]6C[C@@H](O)CC[C@]6(C)[C@H]5CC[C@]4(C)[C@H]3[C@@H]2C)[C@@H](O)C1 |  | 200 µg/mL (≈ 270 µM) | 200 µg/mL (≈ 270 µM) | 200 µg/mL (≈ 270 µM) | 200 µg/mL (≈ 270 µM) |
| C[C@@H]1CO[C@@]2(O[C@H]3C[C@H]4[C@@H]5C[C@H](O[C@@H]6O[C@H](C)[C@@H](O)[C@H](O[C@@H]7OC[C@@H](O)[C@H](O)[C@H]7O)[C@H]6O)[C@H]6C[C@@H](O)CC[C@]6(C)[C@H]5CC[C@]4(C)[C@H]3[C@@H]2C)[C@@H](O)C1 |  | 25 µg/mL (≈ 34.4 µM) | > 400 µg/mL | 25 µg/mL (≈ 34.4 µM) | > 400 µg/mL |
| C[C@@H]1CC[C@@]2(OC1)O[C@H]1C[C@H]3[C@@H]4C[C@H](O[C@@H]5O[C@H](C)[C@@H](O)[C@H](O[C@@H]6O[C@H](C)[C@@H](O)[C@H](O)[C@@H]6O)[C@H]5O)[C@H]5C[C@@H](O)CC[C@]5(C)[C@H]4CC[C@]3(C)[C@H]1[C@@H]2C |  | 200 µg/mL (≈ 276 µM) | 200 µg/mL (≈ 276 µM) | 50 µg/mL (≈ 69 µM) | 400 µg/mL (≈ 552 µM) |
| C[C@@H]1CC[C@@]2(OC1)O[C@H]1C[C@H]3[C@@H]4C[C@H](O[C@@H]5OC[C@@H](O)[C@H](O)[C@H]5O)[C@H]5C[C@@H](O)CC[C@]5(C)[C@H]4CC[C@]3(C)[C@H]1[C@@H]2C |  | 100 µg/mL (≈ 177 µM) | 200 µg/mL (≈ 354 µM) | 100 µg/mL (≈ 177 µM) | > 400 µg/mL |
| C[C@H]1CC[C@@]2(OC1)O[C@H]1C[C@H]3[C@@H]4C[C@H](O[C@@H]5O[C@H](C)[C@@H](O)[C@H](O[C@@H]6OC[C@@H](O)[C@H](O)[C@H]6O)[C@H]5O)[C@H]5C[C@@H](O)CC[C@]5(C)[C@H]4CC[C@]3(C)[C@H]1[C@@H]2C |  | 25 µg/mL (≈ 35.2 µM) | > 400 µg/mL | 25 µg/mL (≈ 35.2 µM) | > 400 µg/mL |
| C[C@@H]1CC[C@@]2(OC1)O[C@H]1C[C@H]3[C@@H]4C[C@H](O[C@@H]5O[C@H](C)[C@@H](O)[C@H](O[C@@H]6OC[C@@H](O)[C@H](O)[C@H]6O)[C@H]5O)[C@H]5C[C@@H](O)CC[C@]5(C)[C@H]4CC[C@]3(C)[C@H]1[C@@H]2C |  | 12.5 µg/mL (≈ 17.6 µM) | 200 µg/mL (≈ 281 µM) | 12.5 µg/mL (≈ 17.6 µM) | 100 µg/mL (≈ 141 µM) |
| C[C@H]1CC[C@@]2(OC1)O[C@H]1C[C@H]3[C@@H]4C[C@H](O[C@@H]5O[C@H](C)[C@@H](O)[C@H](O)[C@H]5O)[C@H]5C[C@@H](O)CC[C@]5(C)[C@H]4CC[C@]3(C)[C@H]1[C@@H]2C |  | 25 µg/mL (≈ 43.2 µM) | > 400 µg/mL | 50 µg/mL (≈ 86.4 µM) | > 400 µg/mL |
| Clc1ccc(COC(Cn2ccnc2)c2ccc(Cl)cc2Cl)c(Cl)c1 (stereo not given) [MICONAZOLE] |  | 4 µg/mL (≈ 9.61 µM) |  | 4 µg/mL (≈ 9.61 µM) | 8 µg/mL (≈ 19.2 µM) |
| C[C@@H]1CO[C@@]2(O[C@H]3C[C@H]4[C@@H]5C[C@H](O[C@@H]6O[C@H](C)[C@@H](O)[C@H](O[C@@H]7OC[C@@H](O)[C@H](O)[C@H]7O)[C@H]6O)[C@H]6C[C@@H](O)CC[C@]6(C)[C@H]5CC[C@]4(C)[C@H]3[C@@H]2C)[C@H](O)C1 |  | 100 µg/mL (≈ 138 µM) | > 400 µg/mL | 100 µg/mL (≈ 138 µM) | > 400 µg/mL |
